“Also recorded” adds a separate entry of the source.
Experiments:
[1] = test system: insulin-stimulated glucose transport; conditions: cited from earlier work
[2] = Plasma pharmacokinetics of UCN-01 in patients; format: in vivo, human
In short: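 Heparinized blood drawn in cycle 1 before dosing, 12, 24, 48 and 72 h after infusion start, and 12, 24 and 48 h after infusion end. Cycle 2 sampled pre-dose, at 36 h and 24 h post-end. Plasma spun 1200 x g, 5 min, 4°C, stored -80°C; assayed by HPLC-UV. Noncompartmental analysis: Cmax by inspection; λz from ≥3 terminal points; t1/2 = 0.693/λz; linear-trapezoidal AUC extrapolated by Ct/λz; CL = dose/AUC.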

[3] = test system: patients with advanced malignancies; assay: Tumor response by RECIST in the phase I trial of UCN-01 with prednisone; format: in vivo, human; conditions: 15 patients
In short: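 Tumor response assessed radiographically every two cycles by RECIST. Patients received continuous IV test compound (72 h in cycle 1, 36 h thereafter) plus oral glucocorticoid 60 mg/m2/day on days 1-5, in 28-day cycles.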

protein kinase C = conditions: cited from earlier work
[4] = test system: patients with advanced malignancies; assay: Phase I safety and toxicity, DLT and MTD of UCN-01 with prednisone; format: in vivo, human
In short: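 Open-label single-arm escalation with 3-6 patients per level. Test compound by continuous IV infusion, 72 h (days 3-5) in cycle 1, then 36 h from day 3; levels 17, 24, 34 mg/m2/24 h. Oral glucocorticoid 60 mg/m2/day, days 1-5; 28-day cycles. Graded by NCI CTC v2.0. DLT: grade 3-4 non-hematologic (separate hyperglycemia rules), grade 4 granulocytopenia or thrombocytopenia. MTD: ≤1 of 6 with DLT.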

[5] = test system: patients with refractory neoplasms; conditions: cited from earlier work
[6] = 15 patients, 55 courses, with prednisone
[7] = drug-related adverse events, 15 patients, all dose levels

Compound: CN[C@@H]1C[C@H]2O[C@@](C)([C@@H]1OC)n1c3ccccc3c3c4c(c5c6ccccc6n2c5c31)C(=O)NC4 [Staurosporine]
- effect on insulin-stimulated glucose transport [1]: inhibit insulin-stimulated glucose transport

Compound: CN[C@@H]1C[C@H]2O[C@@](C)([C@@H]1OC)n1c3ccccc3c3c4c(c5c6ccccc6n2c5c31)C(=O)N[C@@H]4O [UCN-01, 7-hydroxy staurosporine]
- Clearance Mean ([2]; cycle 1, 72-h IV infusion, UCN-01 17 mg/m^2/24 h, with prednisone): 5.4 mL/h/m^2
- Clearance Mean ([2]; cycle 1, 72-h IV infusion, UCN-01 24 mg/m^2/24 h, with prednisone): 3.1 mL/h/m^2
- Clearance Mean ([2]; cycle 1, 72-h IV infusion, UCN-01 34 mg/m^2/24 h, with prednisone): 4.2 mL/h/m^2
- half-life ([2]; human, plasma, intravenous, half-life, at the MTD, with prednisone): ~18.8 days
- Cmax ([2]; human, plasma, intravenous, mean Cmax, at the MTD, with prednisone): ~12000 ng/mL
- AUC(0-inf) ([2]; human, plasma, iv, AUCinf Mean, cycle 1, 72-h IV infusion, UCN-01 17 mg/m^2/24 h, with prednisone): 3130 µg·h/mL
- Cmax ([2]; human, plasma, iv, Cmax Mean, cycle 1, 72-h IV infusion, UCN-01 17 mg/m^2/24 h, with prednisone): 10000 ng/mL
- clearance ([2]; range over all dose levels (17, 24 and 34 mg/m^2/24 h x 72 h)): 2.13−5.47 mL/h/m^2
- patients with stable disease for longer than two cycles [3]: five
- response as defined by RECIST criteria [3]: No objective responses; also recorded: None of the 15 patients had a response
- IC50 (protein kinase C): 4 to 30 nM
- cumulative toxicities [4, 6]: no cumulative toxicities
- grade 4 adverse events [4, 6]: no grade 4 adverse events
- patients developing some grade of hyperglycemia ([4]; 15 patients, with prednisone): All patients
- MTD and recommended phase II dose, cycle 2 and beyond ([4]; CIV over 36 h, with prednisone 60 mg/m^2/day for 5 days every cycle): 36 mg/m^2/cycle
- reduction in the maximum dose of UCN-01 that could be safely administered ([4]; combination with prednisone versus single agent on the same schedule): 44%
- DLTs ([4]; dose level 2 (72 mg/m^2 total dose over 72 h for cycle 1 followed by 36 mg/m^2/cycle), six patients): without any DLTs
- grade 3 hyperglycemia, patients ([4]; dose level 3 (102 mg/m^2 total dose over 72 h for cycle 1 followed by 51 mg/m^2/cycle)): three
- DLT: grade 3 hypophosphatemia during cycle 1, patients ([4]; dose level 3 (102 mg/m^2 total dose over 72 h for cycle 1 followed by 51 mg/m^2/cycle), six patients): Two of the six patients
- Anemia grade 2, No. of patients [4, 7]: 2 (1)
- Headache grade 2, No. of patients [4, 7]: 2 (1)
- Hyperglycemia grade 2, No. of patients [4, 7]: 2 (9)
- Hypoalbuminemia grade 2, No. of patients [4, 7]: 2 (2)
- Hyponatremia grade 3, No. of patients [4, 7]: 3 (1)
- Hypophosphatemia grade 2, No. of patients [4, 7]: 2 (6)
- Hypophosphatemia grade 3, No. of patients [4, 7]: 3 (4)
- Leucopenia grade 2, No. of patients [4, 7]: 2 (1)
- Leucopenia grade 3, No. of patients [4, 7]: 3 (1)
- Neutropenia grade 2, No. of patients [4, 7]: 2 (1)
- Rash/desquamation grade 2, No. of patients [4, 7]: 2 (1)
- Visual (photophobia) grade 2, No. of patients [4, 7]: 2 (1)
- MTD and recommended phase II dose, cycle 1 ([4]; total dose CIV over 72 h, with prednisone 60 mg/m^2/day for 5 days every cycle): 72 mg/m^2
- GI toxicity ([4]; with prednisone): did not observe any significant GI toxicity
- pulmonary toxicity ([4]; with prednisone): did not observe any pulmonary toxicity
- toxicity at the dose level above the single-agent MTD ([5]; 159 mg/m^2 over 72 h): grade 4 hyperglycemia and vomiting
- MTD, single agent, cycle 1 ([5]; over 72h, same schedule): 127.5 mg/m^2
- duration of prolonged disease stabilization ([5]; patient with alk-positive anaplastic large-cell lymphoma): > 2.5 years
- partial response ([5]; patient with melanoma): One partial response
- "free" UCN-01 levels at the end of infusion ([5]; supernatant of ultracentrifuged plasma, 24 mg/m^2/day for 3 days): 200 to 600 nmol/L
- MTD, single agent, subsequent cycles ([5]; total dose administered over 36 h): 63 mg/m^2

From publication PMC2854012 (Cancer chemotherapy and pharmacology, 2009)
